Screening results (PubChem BioAssay)
Only a selection was taken, and hits are over-represented in it overall.
H69AR inhibit = growth inhibitors of human H69AR lung tumor cells; H69AR lung tumor viability, ATP luminescence, 72 h; stronger effect = lower value; 85,000 compounds, 6% hits; AID 598; viability, % at 10 µM;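 active means viability at or below 40%; inactive means viability above 40%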;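 further: multidrug resistant small cell line overexpressing MRP-1 efflux transporter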
Fibroblast inh = blocks proliferation of human lung fibroblasts; LL 47 human lung fibroblast viability, ATP luminescence; stronger effect = lower value; viability, % at 10 µM; 85,000 compounds, 1.1% hits; AID 719;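 active means viability at or below 50% in the single dose screen; inactive means viability above 50%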;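 further: compound exposure lasted 72 h before the ATP readout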
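Test system: LL 47 human lung fibroblasts; Quantity: 1,150 cells/well; Buffer or medium: IMEM plus 15% FBS; Dosing: tenfold compound dosing solution, DMSO at 0.1%; Timing: overnight cell rest, 72 h compound treatment at 37 °C; Detection: ATP-based CellTiter-Glo luminescent readout; Read-out basis: viability percentage against median untreated-cell control; Controls: cell-only wells, no compound.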
HUVEC prolif 384 = human endothelial cell proliferation inhibition; HUVEC proliferation, CellTiter-Glo luminescence, 72 h; stronger effect = lower value; viability, % at 10 µM (by protocol); 86,000 compounds, 1.1% hits;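 active means viability at or below 30%; inactive means viability above 30%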
HCT116 PTEN-null = PTEN-deleted cell growth suppression; HCT116 PTEN-null viability, CellTiter-Glo, 60 h; stronger effect = lower value; 140,000 compounds, 1.2% hits; viability, % at 10 µM;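 active means viability at or below a set limit, 4 SD under the median of all tested compounds, cut at about 3.7% in these data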;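 further: PTEN knockout HCT116 line with beta catenin targeted HCT116 as companion control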
HCT116 bCat-KO = beta-catenin-lacking colon tumor cell growth suppression | HCT116 beta-catenin knockout viability, CellTiter-Glo, 60 h; stronger effect = lower value | viability, % at 10 µM | 140,000 compounds, 1.5% hits;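 active means viability at or under a set limit, the compound median less 4 SD, cut at about 6% in these data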
Each line names hits and unclear results; the compound was inactive in the other large screens.

Cc1ccc(CN2C(=O)NC(=O)C3(Cc4c(nc5ccccn5c4=O)N4CCCCCC43)C2=O)cc1 (configuration not stated)	H69AR inhibit 39.3
Nc1c(C(=O)NCCCc2ccccc2)c2nc3ccccc3nc2n1Cc1cccs1	HCT116 PTEN-null 1.9, HCT116 bCat-KO 2.9
CC1CN=C(Nc2cccc3ccccc23)S1 (configuration not stated)	none
CCOC(=O)C1=C(N)Oc2cc(C)oc(=O)c2C12C(=O)N1c3c(cc(OC)cc32)C(C)=CC1(C)C (configuration not stated)	H69AR inhibit 31
CCCCC1(CCCC)C(=O)NC(=Nc2cccc(C)c2)NC1=O	H69AR inhibit 7.8
Nc1ccccc1C(=O)OCC(=O)N1CCc2ccccc21	none
CCCCn1c(N)c(C(=O)NCc2cccs2)c2nc3ccccc3nc21	H69AR inhibit 35
Cc1ccc(S(=O)(=O)N2CN3CCN(C3)C2)cc1	none
CCN(CC)CCCNC(=O)c1c(O)c2ccccc2n(Cc2ccccc2)c1=O	H69AR inhibit 9.1
O=C(CSC1c2ccccc2-c2ccccc21)N/N=C/c1ccccc1O	H69AR inhibit 17.6, Fibroblast inh 40.7, HUVEC prolif 384 27.0
CCC(=O)N1CC(=O)Nc2ccc(Cl)cc2C1c1ccc(F)cc1 (configuration not stated)	none
CN1CCN(c2ccc([N+](=O)[O-])c3cccnc23)CC1	none (no result: H69AR inhibit, Fibroblast inh, HUVEC prolif 384)
CCC(=O)N1CC(=O)Nc2ccc(F)cc2C1c1ccccc1 (configuration not stated)	none
Cc1cccn2c(=O)c3cc(C(=O)N4CCC5(CC4)OCCO5)n(C)c3nc12	H69AR inhibit 20
CCOC(=O)CC1=C(C(=O)OCC)C2(C(=O)Nc3ccccc32)C(C#N)=C(N)O1 (configuration not stated)	none
C[C@H]1CCCC(=O)CCC/C=C/c2cc(O)cc(O)c2C(=O)O1	H69AR inhibit 36
Brc1ccc2c(c1)C(OC1CN3CCC1CC3)c1ccccc1CS2 (configuration not stated)	HCT116 PTEN-null 2.9, HCT116 bCat-KO 6.0 (no result: H69AR inhibit, Fibroblast inh, HUVEC prolif 384)
C[C@H](O)[C@H]1CC[C@H]2[C@@H]3CCC4=CC(=O)CC[C@]4(C)[C@H]3CC[C@]12C	none (no result: H69AR inhibit, Fibroblast inh, HUVEC prolif 384)
CC(=NCCN1CCOCC1)c1c(O)n(Cc2ccccc2)c(=O)[nH]c1=O	none
CCOc1ccc(-n2c(O)c(C=NCCCn3ccnc3)c(=O)[nH]c2=O)cc1	none
N=C(N)c1c(O)n(C2CCCCC2)c(=O)n(C2CCCCC2)c1=O	H69AR inhibit 1.1, Fibroblast inh 31.0, HUVEC prolif 384 2.5
CCS(=O)(=O)N1CCC(C(=O)N2CCC3(CC2)OCCO3)CC1	none
CCC(C)NC(=O)c1c(N)n(Cc2ccc3c(c2)OCO3)c2nc3ccccc3nc12 (configuration not stated)	HCT116 PTEN-null 1.4, HCT116 bCat-KO 1.4 (no result: H69AR inhibit, Fibroblast inh, HUVEC prolif 384)
CC(C)CCCn1c(O)c(/C=C2/C=CC=N2)c(=O)[nH]c1=O	none (no result: H69AR inhibit, Fibroblast inh, HUVEC prolif 384)
